Measurements as given in ChEMBL document CHEMBL4513216, “Probing the Open Global Health Chemical Diversity Library for Multistage-Active Starting Points for Next-Generation Antimalarials” (ACS Infect Dis, 2020).

Test: Toxicity liver stage against HepG2, at 10uM
Format: cell-based
Design: test concentration 10 uM, cell line HepG2-A16-CD81EGFP
Conditions: human, HepG2-A16-CD81EGFP cells; read-out: INHIBITION
Summary of the method: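 Uninfected HepG2-A16-CD81EGFP cells, 3 × 10^3 per well, 1536-well, plated on prespotted compound at 10 μM final, parasite-free screening media added to match infected plates; puromycin 10 μM positive, DMSO 0.5% negative; run in parallel with 48 h PbLuc assay at 37 °C, 5% CO2; viability by CellTiter-Glo luminescence, normalized to controls.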

SMILES	cytotoxicity at 10 µM [%]
CC(NS(=O)(=O)CC1(C#N)CCCC1)c1cccc(-n2cccn2)c1 (centres undefined)	3.15
Cc1cnn(C2CCCN(C(=O)Cc3cn4ccsc4n3)C2)c1 (centres undefined)	-4.89
Cc1nnc(SCC(=O)N2C[C@@H]3CC[C@H]2CN(c2ncccn2)C3)[nH]1	2.24
CC(C(=O)N1CCCN(c2ncccc2C#N)CC1)n1cccn1 (centres undefined)	-4.3
CC(C)OCC(=O)N1CCC(c2ncncc2-c2ccnc(N)c2)C1 (centres undefined)	-2.44
Cc1cnn(Cc2cc(F)ccc2F)c1NC(=O)NC1CC1	16.9
CC(C)OCCCNC(=O)CS(=O)(=O)Cc1ccc(Cl)cc1	-2.87
CC(C)c1nnsc1CN1CCc2[nH]nc(-c3ccc(Cl)cc3)c2C1	-10.3
CC(Oc1ccccc1C(F)(F)F)C(=O)NCC(=O)N1CCCC1 (centres undefined)	5.12
Cc1cc(C)c(CN2CCCC23Cc2ccccc2CNC3=O)c(C)c1 (centres undefined)	10.8
O=C(c1cccc(CNCC=Cc2ccccc2)c1)N1CCCC1	9.46
COc1ccc(-n2cnnc2CC2CCNCC2)cc1	-5.53
COc1ccccc1OCCC(=O)NCc1ncc(C)c(OC)c1C	-3.63
Cc1cnn(CC2CCCN2C(=O)Cc2ccc(C)nc2)c1 (centres undefined)	-1.64
CCCNc1ncc(CN2CCC3(CCNC(=O)CC3)CC2)cn1	-166
COc1ccc(CC(=O)N2CC[C@@H](OC)[C@@H]2Cc2cccnc2)cc1	8.48
CSc1[nH]nc(NC(=O)c2cccnc2)c1C#N	-4.87
O=C(C1CCOCC1)N1CCc2ncc(CN3CCCCC3)n2CC1	-78.4
CCN1CCC(Cn2ccc3c(OC)c(OC)ccc3c2=O)C1 (centres undefined)	-4.7
O=C(c1cccnc1)N1CCC2(CC1)CC(Oc1ccccc1)CO2 (centres undefined)	1.65
Cc1nn(C)cc1-c1ccnc(N(C)Cc2noc(C(C)C)n2)n1	1.41
Cn1cc(CN2CCO[C@@H]3CN(C4CCCC4)C[C@@H]3C2)cn1	-4.8

SMILES	cytotoxicity at 10 µM [%]
O=C(CCNS(=O)(=O)c1ccc(Cl)cc1)NCc1ccoc1	-11.8
Cc1nc(CN2CCN(C(=O)CCc3nc(C(C)(C)C)no3)CC2)cs1	3.64
Cn1cc(CN2C[C@@H]3COC[C@]3(C(=O)NCCc3ccccc3)C2)cn1	8.86
CN(C)c1cc2c(nn1)CCN(C(=O)C1Cc3ccccc3O1)C2 (centres undefined)	-18.5
Cc1ccoc1C(=O)N1CCO[C@H]2[C@H](OCc3ccncc3)CC[C@@H]21	9.06
COC(=O)Cn1c(C)cc(=O)n2nc(-c3cccs3)nc12	8.74
CC(Cn1cccn1)NC(=O)N(C)Cc1ccsc1 (centres undefined)	-3.81
Cc1cc(C)c2cc(C(=O)N3CCNC(=O)C3)[nH]c2c1	-13.1
COc1cccc(Cn2cc(C3=CCN(CC(=O)N(C)C)CC3)cn2)c1	-13.1
CCn1c(CN2CCN(CCOC)CC2)nc2c(F)cccc21	-9.86
Cn1cc(C(C)(O)CNC(=O)c2ccc(Br)s2)cn1 (centres undefined)	-52.7
CN1N=C(C(=O)N2CCN(c3ncccn3)CC2)CCC1=O	3.62
O[C@@H]1CN(c2nc3ccccc3o2)CC[C@H]1c1ccc2c(c1)OCO2	5.36
COc1cccc(-n2c(C)cc(C(=O)O)c2C)c1	-8.65
Cc1cc(CN2CCN(C(=O)C(C(C)C)n3cncn3)CC2)on1 (centres undefined)	2.35
Fc1ccccc1CN(CCCn1ccnc1)CC1CCOC1 (centres undefined)	8.68
CC1=C(C#N)C(=O)NC(=O)/C1=C\c1c(C)[nH]n(-c2ccccc2)c1=O	0.137
COc1ccccc1-n1c(C)cc(CNC(=O)NC(C)C)c1C	3.49
COc1ccc(C2Nc3ccccc3N=C3CNC(=O)C32)cc1OC (centres undefined)	5.56
O=c1ccc(-c2cccs2)nn1CN1CCN(C2CCS(=O)(=O)C2)CC1 (centres undefined)	9.99
CCC(C)NC(=O)c1ccc(CNC(=O)COC)cc1 (centres undefined)	10.7
COc1cccc(S(=O)(=O)N2CCn3cnc(COCC4CC4)c3C2)c1	-18.9

SMILES	cytotoxicity at 10 µM [%]
O=S1(=O)COCCN1Cc1ccc(Cl)c(F)c1	-11.6
CC1CCCCN1C(=O)CCn1cnc2sccc2c1=O (centres undefined)	3.63
Cc1ccc(C(=O)NCC2CCN(C)c3ccccc32)c(=O)[nH]1 (centres undefined)	12.6
C[C@@H]1CN(Cc2cccnc2)C[C@]1(C)O	-6.1
Cc1nc(CN2CCN(C(=O)CCc3cccc(Cl)c3)CC2)no1	2.93
COCCn1ccc2c(cnc3nc(SC)nn32)c1=O	-17.4
Cc1ccc(CN(Cc2ccccn2)C(=O)CCC2CCCN(C)C2)s1 (centres undefined)	18.3
Cc1cccc(CN2CCc3[nH]nc(C(=O)N4CCNC(=O)C4)c3C2)n1	18.2
CN1CCC(C)(CN(C)Cc2ccc(CCC(C)(C)O)cc2)C1 (centres undefined)	-6.44
CCc1csc(CNc2cc(C)nc(-c3cccnc3)n2)n1	4.83
COc1cc2nc(NCCNS(C)(=O)=O)cc(C)c2cc1OC	-1.08
O=S(=O)(NCC1CCN(c2cnccn2)CC1)c1ccc(F)c(Cl)c1	11.6
O=C(NCCOCCO)c1cccnc1Oc1ccc(Cl)cc1	1.38
Cc1ccc(N[C@@H]2CN(Cc3cc(C)on3)C[C@@H]3CCCO[C@@H]32)nn1	-0.113
Cc1csc(CN2CCC(C(=O)O)(n3ccc(-c4ccco4)n3)CC2)n1	-127
CN(C(=O)Nc1ccccn1)C1CCCN(c2ccccc2)C1=O (centres undefined)	-6.63
CCN(Cc1cccc(C(=O)Nc2c(C)cnn2C)c1)[C@H]1COC[C@@H]1O	-1.58
CC(=O)Nc1cccc(C(=O)Nc2cnc3n2CCCC3)c1	4.36
CC(C)CS(=O)(=O)N1C[C@@H]2C[C@H](C(=O)N3CCOCC3)[C@H](C1)O2	-2.71
COc1ccnc(CN2CCCC(CCc3ccccc3)C2)c1OC (centres undefined)	0.979
NC(=O)c1cc(C2CCCN(CCOc3ccc(F)cc3)C2)n[nH]1 (centres undefined)	-7.92
c1coc(-c2nnc(CN3CCCC3Cn3cncn3)o2)c1 (centres undefined)	-5.46

SMILES	cytotoxicity at 10 µM [%]
COCCOc1ccc(C(=O)N2CCCC(n3cncn3)C2)cn1 (centres undefined)	-11.7
NC(=O)CN(CC1CCOC1)C1CC1 (centres undefined)	-14
O=C(NCC(CO)Cc1ccc(Cl)cc1)c1ccncc1Cl (centres undefined)	5.21
CC(C)CCC(=O)N(C)CC(=O)Nc1ccc(Br)cn1	-8.39
Cn1ncc2c(NCC3CCS(=O)(=O)C3)nc(C3CCCC3)nc21 (centres undefined)	-5.1
COCC(=O)N1CCC2(CC1)CC(OC)CO2 (centres undefined)	-1.56
CCN1CCn2c(C)cnc2C12CCN(C(=O)COC)CC2	6.5
CC(C)Nc1ncnc2c1CCN(C(=O)Cc1cccs1)CC2	-80.9
Cc1ccccc1C1CCN(CCn2cc(-c3nccs3)nn2)C1 (centres undefined)	-1.29
Cc1noc(CN2CCC(c3ccnn3CCO)CC2)n1	-9.62
CS(=O)(=O)Cc1nc(CN2CCC(C(F)(F)F)CC2)cs1	-10.9
COc1cc(CCC(=O)NC2CCN(C)CC2)ccc1OCC(F)(F)F	-8.82
Cc1nsc(NC(=O)N2CCN(Cc3ccc(F)cc3)C(=O)C2)n1	1.07
CCCN1CCN(C(=O)c2ccc3ccccc3n2)[C@H]2CS(=O)(=O)C[C@H]21	-3.31
OC(CNCCn1cccn1)c1cccc(F)c1 (centres undefined)	-4.41
CC(C)CN1CC(O)CN(S(=O)(=O)c2ccc(F)cc2)CC1=O (centres undefined)	2.99
CCc1ncncc1C(=O)N1CCOC(c2nc(C)n[nH]2)C1 (centres undefined)	0.842
CC(C)NS(=O)(=O)c1cc(C(=O)O)cc(-c2ccccc2CN(C)C)c1	6.41
Cc1noc(C)c1C(=O)N1CCC2(CC1)c1nc[nH]c1CCN2C	7.9
Cn1nccc1-c1nnn2c1COCC(CNCC1CC1)C2 (centres undefined)	-98.8
O=C(Cc1ccc(F)cc1)NCC(O)(c1cccs1)C1CC1 (centres undefined)	-39.3
O=C1CC2(CCN(S(=O)(=O)C3CC3)C2)CN1c1cncnc1 (centres undefined)	-11.9

SMILES	cytotoxicity at 10 µM [%]
COCCN1CCN(Cc2nc3c(s2)CCCC3)[C@H]2CS(=O)(=O)C[C@H]21	6.81
Cc1cc(CN2CCOC(CNc3cccnn3)C2)on1 (centres undefined)	-13.8
COc1c(NC(=O)C(C)CCOc2ccccc2)c(C)nn1C (centres undefined)	8.96
Cc1cnn(CCNCc2csc(-c3ccc(C(N)=O)cc3)n2)c1	-7.75
CCn1c(N)nc2cc(C(=O)NCCc3sccc3C)cnc21	-23.3
Cc1ncc(CNC(=O)CCc2cccc(F)c2)c(C2CCCN2C)n1 (centres undefined)	-6.82
Cn1cc(C(=O)OCC(N)=O)c(-c2ccc(F)cc2F)n1	-7.85
O=C(C1CCOC1)N1CCC(Cn2cc(-c3ccsc3)nn2)CC1 (centres undefined)	-0.039
O=C(NCCN1CCCC1)c1cc2c(s1)CCN2C(=O)c1ccccc1	0.559
Cc1nc2c(c(N3CCCOCC3)n1)CCN(C(=O)N1CCCC1)CC2	9.2
CC(C)c1n[nH]c(C2CN(C(=O)CCCn3cccn3)CCO2)n1 (centres undefined)	-7.85
CN(C)C(=O)Cn1c(C2CC2)c(CN2CCOCC2)c2cccnc21	-3.99
CC(C)(C)c1cc(C[C@H]2CNCC[C@H]2CC(=O)N2CCCCC2)no1	-1.91
Cc1nn(C)c(C)c1OCC(=O)N1CCCc2c(F)ccc(F)c21	2.27
c1coc(CN2CC[C@H]3O[C@@H](COCC4CC4)CC[C@H]32)c1	-137
NC(=O)C1CCN(C(=O)NC2CCc3cc(Cl)ccc32)CC1 (centres undefined)	1.67
Fc1ccc(CNC2CCN(CCc3ccncc3)CC2)cc1F	-12.6
Cc1nn(C2CCS(=O)(=O)C2)c(C)c1CC(=O)NCc1ccccc1Cl (centres undefined)	-0.178
Cc1nc(C)c(C(=O)Nc2ccc(-c3nnc(N(C)C)o3)cc2)o1	1.87
Cc1ccc2nc(C)c(C)c(C(=O)N3CCC4(CCO4)CC3)c2c1	0.707
[O-][S+](Cc1c(F)cccc1Cl)Cc1nnnn1C1CC1 (centres undefined)	0.0902
